This is an account of results in publication PMC4245150 (Organometallics, 2014).

The subject of experiment [1] is PC3. Briefly: XTT cell viability assay, PC3. The class given is cell-based, human. Background: Formazan colour is commonly taken as a measure of viable cells.
Experiment [2] has as its system HEK-293T. Briefly: XTT cell viability assay, HEK-293T. The class given is cell-based, human. Conditions: HEK-293T (nontumorigenic). In outline: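 HEK-293 cells kept in DMEM with 10% FBS, 1% NEAA and PenStrep at 37 °C, 5% CO2. Seeded at 5000 cells/well in phenol-red-free, antibiotic-free DMEM (10% FBS, 2 mM L-glutamine) and grown 24 h. Test compound was dissolved in 1% DMSO, diluted in water and dosed at 0.1–200 μM final for 24 or 72 h. XTT was added at 0.3 mg/mL for 4 h, and A450 read. IC50 is the concentration halving proliferation against untreated cells, from ≥2 independent experiments in triplicate.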

Experiment [3] concerns DU145. Nature of the experiment: XTT cell viability assay, DU145. The class given is cell-based, human. Put shortly:
(§1)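 Cells kept in RPMI-1640 with 10% FBS, 1% NEAA and PenStrep at 37 °C, 5% CO2. Seeded at 5000 cells/well in phenol-red-free, antibiotic-free RPMI (10% FBS, 2 mM L-glutamine) and grown 24 h. Test compound was dissolved in 1% DMSO, diluted in water and added at 0.1–200 μM final for 24 or 72 h. XTT was added at 0.3 mg/mL for 4 h, and A450 read. IC50 is the concentration halving proliferation against untreated cells, from ≥2 independent experiments in triplicate.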

The subject of experiment [4] is A498. Briefly: XTT cell viability assay, A498. It counts as cell-based, human.
In experiment [5] the test system is UO31. Briefly: XTT cell viability assay, UO31. It counts as cell-based, human. In outline: as §1
Experiment [6] has as its system Caki-1. Nature of the experiment: XTT cell viability assay, Caki-1. It counts as cell-based, human. Put shortly:
as §1

The test system of experiment [7] is PKCι-par6. The conditions noted are these: PKCι-par6 in vitro; cited from earlier work.
The test system of experiment [8] is plasmid (pBR322) DNA. Nature of the experiment: electrophoresis mobility shift assay with plasmid DNA. It counts as binding. Conditions: metal/DNAbp ratios 0.25-2.0, 37 °C, 20 h, pH 7.39. Put shortly:
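pBR322 DNA (20 μg/mL) in 5 mM Tris/HCl, 50 mM NaClO4, pH 7.39 incubated with test compound ([…] metal complex/DNAbp) for 20 h at 37 °C in the dark; free DNA and cisplatin-treated DNA as controls. Samples run on 1% agarose gel, 1.5 h at 80 V in Tris-acetate/EDTA, stained 30 min with GelRed.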

Experiment [9] deals with CT-DNA. Conditions: physiological pH / pH 7; cited from earlier work.
Experiment [10] relates to panel of 30 kinases. Nature of the experiment: HotSpot kinase assay, panel of 30 nonlipid kinases. It counts as biochemical. The conditions noted are these: even at concentrations of 100 μM.
Experiment [11] has as its system PI3 kinases. Nature of the experiment: HotSpot kinase assay, lipid PI3 kinases. It counts as biochemical. Conditions: IC50 values only plotted in Figure 8.

By IC50 is commonly meant the concentration that inhibits the measured activity by half.

Some results are limits rather than exact numbers.

Turning to `COc1ccc(C[C]2([Ti+2][C]3(Cc4ccc(OC)cc4)C=CC=C3)C=CC=C2)cc1.[Cl-].[Cl-]` [Titanocene Y], the 50% inhibitory concentration (IC50) in [1] (PC3, 24 h incubation) was greater than 200 µM; in [1] (PC3, 72 h incubation) it was 58.1 ± 11.2 µM; in experiment [2] (24 h incubation) it was greater than 200 µM; in experiment [2] (72 h incubation), greater than 200 µM; in experiment [3] (DU145, 24 h incubation), greater than 200 µM; in experiment [3] (DU145, 72 h incubation), 55.2 ± 7.9 µM. Also, the IC50 in [4] (A498, 24 h incubation) was greater than 200 µM; in experiment [4] (A498, 72 h incubation), greater than 29.6 µM; in [5] (UO31, 24 h incubation), greater than 200 µM; in experiment [5] (UO31, 72 h incubation), greater than 200 µM; in experiment [6] (Caki-1, 24 h incubation) it was greater than 200 µM; in experiment [6] (Caki-1, 72 h incubation), 29.4 ± 4.2 µM.
Turning to `OC[C@H]1O[C@H]([S-])[C@H](O)[C@@H](O)[C@@H]1O.[Au+]` [aurothioglucose], the IC50 in experiment [7] was roughly 1 µM.
`O=C(O)CC([S-])C(=O)O.[Au+]` (stereo not shown) [aurothiomalate]: in experiment [7], the IC50 is roughly 1 µM.
As to `N.N.[Cl][Pt][Cl]` [cisplatin], the IC50 is 92 ± 18 µM in experiment [1] (PC3, 24 h incubation); 14 ± 2.3 µM in experiment [1] (PC3, 72 h incubation); 64.4 ± 7.9 µM in experiment [2] (24 h incubation); 3.2 ± 0.13 µM in experiment [2] (72 h incubation); 44.5 ± 0.33 µM in [3] (DU145, 24 h incubation); 12.1 ± 3.9 µM in experiment [3] (DU145, 72 h incubation). For the same compound, the half-maximal inhibitory concentration (IC50) in experiment [4] (A498, 24 h incubation) was 74.7 ± 6 µM; in [4] (A498, 72 h incubation), 37.2 ± 4.6 µM; in experiment [5] (UO31, 24 h incubation), greater than 100 µM; in [5] (UO31, 72 h incubation) it was 8.9 ± 2.7 µM; in experiment [6] (Caki-1, 24 h incubation), 68.8 ± 0.14 µM; in experiment [6] (Caki-1, 72 h incubation) it was 29 ± 4.1 µM. The “effect on electrophoretic mobility of plasmid forms” value in experiment [8] was “decrease in mobility of the CCC form and an increase in mobility of the OC form”.
Turning to `O=C(O)C[P+]([Au-][Cl])(c1ccccc1)c1ccccc1` [compound 6, [HOC(O)CH2PPh2AuCl]], the IC50 in experiment [1] (PC3, 24 h incubation) stood at 38.2 ± 2.2 µM; in [1] (PC3, 72 h incubation), 30.2 ± 4.2 µM; in [2] (24 h incubation) it was 36.5 ± 3.3 µM; in experiment [2] (72 h incubation), 9.7 ± 2.5 µM; in experiment [3] (DU145, 24 h incubation), 34.7 ± 1.8 µM; in experiment [3] (DU145, 72 h incubation), 31.3 ± 3.1 µM. In addition, the IC50 in experiment [4] (A498, 24 h incubation) came out at 58 ± 11 µM; in experiment [4] (A498, 72 h incubation) it was 43 ± 4.9 µM; in experiment [5] (UO31, 24 h incubation) it was 27.3 ± 2.7 µM; in experiment [5] (UO31, 72 h incubation), 5.2 ± 1.6 µM; in experiment [6] (Caki-1, 24 h incubation) it was 33.8 ± 2.1 µM; in experiment [6] (Caki-1, 72 h incubation) it was 23 ± 4.1 µM. Further, the “effect on electrophoretic mobility of plasmid forms” value in experiment [8] is on record as “does not affect the mobility of the faster-running supercoiled form”.
As to `[Cl-].[Cl-].[Ti+4].c1cc[cH-]c1.c1cc[cH-]c1` [titanocene dichloride], the “interaction with CT-DNA” value in experiment [9] is reported as “does not interact with CT-DNA”. Also, the IC50 in [1] (PC3, 24 h incubation) was greater than 200 µM; in [1] (PC3, 72 h incubation) it was greater than 200 µM; in experiment [2] (24 h incubation), greater than 200 µM; in [2] (72 h incubation), greater than 200 µM; in experiment [3] (DU145, 24 h incubation) it was greater than 200 µM; in [3] (DU145, 72 h incubation) it was greater than 200 µM. In addition, the concentration for half-maximal inhibition (IC50) in experiment [4] (A498, 24 h incubation) was greater than 200 µM; in [4] (A498, 72 h incubation) it was greater than 200 µM; in experiment [5] (UO31, 24 h incubation), greater than 200 µM; in [5] (UO31, 72 h incubation) it was greater than 200 µM; in [6] (Caki-1, 24 h incubation), greater than 200 µM; in experiment [6] (Caki-1, 72 h incubation) it was greater than 200 µM. For the same compound, in [10], the “inhibition of enzymatic activity of 30 kinases” value was “did not inhibit the enzymatic activity to levels of 50% or below”. Further, in experiment [11], the “inhibition of PI3 kinase family” value is “inhibits exclusively protein kinases of the PI3 kinase family at nanomolar concentrations”.
